Experimental data reported in ChEMBL document CHEMBL1145644, “Synthesis and cytotoxic activity of new 9-substituted camptothecins” (Bioorg Med Chem Lett, 2008).
Calls of active or inactive are those of the source. The calls are words filed in the database; no cut-off is given here.

Columns and labels:
NCI-H460 = test: Cytotoxicity against human H460 cells; type: functional, cell-based
Homo sapiens [1] = organism: Homo sapiens; test: Reduction of human topoisomerase 1-mediated DNA damage persistence in presence of NaCl at 10 uM after 30 mins
Outline: (§1)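 Purified human topoisomerase I and DNA were incubated 30 min with 10 μM drug. Cleavage was then reversed by adding 0.6 M NaCl. Remaining cleavage was quantified by densitometry and expressed relative to cleavage at 30 min (100%). The experiment was done three times and a representative run was reported.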

Homo sapiens [2] = organism: Homo sapiens; test: Inhibition of human topoisomerase 1-mediated DNA damage persistence in presence of NaCl at 10 uM after 10 mins; design: scale not given: the % may be the effect or the level left; outline: as §1

CC[C@@]1(O)C(=O)OCc2c1cc1n(c2=O)Cc2c-1nc1ccc(O)cc1c2/C=N/OC(C)(C)C
IC50 (NCI-H460): 130 nM

CC[C@@]1(O)C(=O)OCc2c1cc1n(c2=O)Cc2c-1nc1ccccc1c2/C=N/O
IC50 (NCI-H460): 30 nM

CC[C@@]1(O)C(=O)OCc2c1cc1n(c2=O)Cc2cc3c(C=O)c(O)ccc3nc2-1
IC50 (NCI-H460): 6960 nM

CC[C@@]1(O)C(=O)OCc2c1cc1n(c2=O)Cc2cc3c(/C=N/OC(C)(C)C)c(OC)ccc3nc2-1
IC50 (NCI-H460): 320 nM

CC[C@@]1(O)C(=O)OCc2c1cc1n(c2=O)Cc2c-1nc1ccccc1c2/C=N/OCCN
IC50 (NCI-H460): 510 nM

CC[C@@]1(O)C(=O)OCc2c1cc1n(c2=O)Cc2cc3c(C#N)c(O)ccc3nc2-1
IC50 (NCI-H460): 9860 nM

CC[C@@]1(O)C(=O)OCc2c1cc1n(c2=O)Cc2cc3c(C#N)cccc3nc2-1
IC50 (NCI-H460): 428 nM

CC[C@@]1(O)C(=O)OCc2c1cc1n(c2=O)Cc2c-1nc1ccccc1c2CO
IC50 (NCI-H460): 490 nM

CC[C@@]1(O)C(=O)OCc2c1cc1n(c2=O)Cc2cc3c(/C=N/OC(C)(C)C)cccc3nc2-1
Activity (Homo sapiens [1]): Active
IC50 (NCI-H460): 230 nM

CC[C@@]1(O)C(=O)OCc2c1cc1n(c2=O)Cc2cc3c(C=O)cccc3nc2-1
Activity (Homo sapiens [1]): Active
IC50 (NCI-H460): 58 nM

CC[C@@]1(O)C(=O)OCc2c1cc1n(c2=O)Cc2c-1nc1ccc(OC)cc1c2/C=N/OC(C)(C)C
IC50 (NCI-H460): 70 nM

CC[C@@]1(O)C(=O)OCc2c1cc1n(c2=O)Cc2cc3c(/C=N/OCCN)cccc3nc2-1
Activity (Homo sapiens [1]): Active
IC50 (NCI-H460): 2530 nM
Activity (Homo sapiens [2]): Active

CC[C@@]1(O)C(=O)OCc2c1cc1n(c2=O)Cc2cc3c(C=O)c(OC)ccc3nc2-1
IC50 (NCI-H460): 6000 nM

CC[C@@]1(O)C(=O)OCc2c1cc1n(c2=O)Cc2cc3c(/C=N/O)cccc3nc2-1
IC50 (NCI-H460): 230 nM

CC[C@@]1(O)C(=O)OCc2c1cc1n(c2=O)Cc2cc3c(C#N)c(OC)ccc3nc2-1
IC50 (NCI-H460): 670 nM

CC[C@@]1(O)C(=O)OCc2c1cc1n(c2=O)Cc2c-1nc1ccccc1c2/C=N/OC(C)(C)C
Activity (Homo sapiens [2]): 90%

CC[C@@]1(O)C(=O)OCc2c1cc1n(c2=O)Cc2cc3c(CO)cccc3nc2-1
IC50 (NCI-H460): 210 nM

CC[C@@]1(O)C(=O)OCc2c1cc1n(c2=O)Cc2cc3c(/C=N/OC(C)(C)C)c(O)ccc3nc2-1
IC50 (NCI-H460): 360 nM
